sdo1 growth = growth rescue of sdo1-depleted yeast, primary screen, S. cerevisiae, bone marrow failure model. S. cerevisiae sdo1-depleted JHY4D growth rescue, OD600 30 h; stronger effect = higher value; pdr5 snq2 efflux-pump mutant strain. z-score at 10 µM. hit rate 0.21% among 140,000. AID 817, 2007;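 active = z-score above 3 at both the 24 hr and the 30 hr optical density reads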;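 note: z-score against mean and SD of all compound wells on the same plate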
MRP-1 activ = H69AR viability gain despite doxorubicin, primary screen, MRP-1 activator project, H69AR cells, CellTiter-Glo; viability rescue; viability increase, % at 10 µM; hit rate 0.61% among 140,000; AID 799, 2007;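 active = viability gain under doxorubicin at or above a set limit, the compound median plus 3 SD, cut at about 4.7% in these data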;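 note: MRP-1 overexpressing cells given doxorubicin 25 µM after compound pretreatment; 18-22 h compound pretreatment then 72 h with doxorubicin before readout; 0% = doxorubicin-only wells and 100% = vehicle-treated cells without doxorubicin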
BB579 growth dn = growth inhibitors of yeast BB579 in restrictive medium, primary screen, yeast lifespan-shortening project, S. cerevisiae; OD615, 48 h; inhibition, % at 10 µM; hit rate 0.51% among 140,000;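 active = inhibition above a set limit, 3 SD over the mean compound inhibition, cut at about 44% in these data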
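System: Saccharomyces cerevisiae DeaD strain BB579, replicative lifespan model yeast | Buffer or medium: Restrictive glucose-based CSMM-D medium | Times: 4 h preincubation and 48 h exposure at 30 °C | Detection: OD615 turbidity measurement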
Yeast life ext = compounds extending yeast replicative lifespan, primary screen, S. cerevisiae, OD615; hit rate 0.68% among 130,000; inhibition of the nicotinamide effect, % at 10 µM; S. cerevisiae growth with nicotinamide; deaD strain in restrictive glucose medium;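 active = inhibition above a set limit, placed 3 SD over the median of all compounds, cut at about 26% in these data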;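 note: 0% = nicotinamide-treated wells and 100% = cells grown without nicotinamide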
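System: DeaD-strain S. cerevisiae / Buffer or medium: CSMM-D, restrictive glucose (dextrose) synthetic minimal medium / Probe or stimulus: nicotinamide, 1.5 mM, co-present with compound / Compound: one concentration, 10 µM, DMSO 0.25% / Incubation: 48 h compound exposure at 30 °C, humidified / Technique: optical density (absorbance) at 615 nm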
Phagocyt inh = inhibitors of macrophage phagocytosis, primary screen, imaging, J774A.1 cells, IgG beads | J774A.1 macrophage IgG-bead phagocytosis | inhibition, % at 5 µM | hit rate 0.07% among 110,000;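 active = inhibition above the mean of the plate negative controls plus 5 SD, cut at about 13% in these data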;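 note: phagocytic index as fraction of beads internalized from green versus red external bead signal; plate controls were DMSO negative control for no effect and cytochalasin-D positive control for full effect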
MRP reversal = reversal of MRP1-mediated doxorubicin resistance, primary screen, H69AR cells, doxorubicin co-treatment | H69AR cells + 2 uM doxorubicin, CellTiter-Glo, 72 h | differential viability (reversal), % at 10 µM | hit rate 0.04% among 85,000 | AID 602, 2007;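 active = viability drop by adding the cancer drug above about 55%, with treated viability meeting a 40% cutoff, limit read from the data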;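 note: viability without doxorubicin minus viability with 2 µM doxorubicin for each compound; larger differential means the compound sensitizes cells more to doxorubicin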
Active calls of the source: *; · = not tested or not shown. Sampled rows, rich in hits. Any-hit rate of the full collection: about 2.1%.

SMILES | sdo1 growth | MRP-1 activ | BB579 growth dn | Yeast life ext | Phagocyt inh | MRP reversal
COc1ccccc1-c1cc(C(=O)NC(C)C)no1 | 0.27 | -1.7 | -71.0 | -13.6 | · | 7.1
CCCOc1ccc(C(=O)NCCO)cc1 | 0.54 | 1.1 | -74.0 | -2.4 | 0.9 | 2.4
CCCC(c1nnnn1CC1CCCO1)N1CCN(c2nc3ccccc3s2)CC1 (configuration not stated) | -0.93 | -1.7 | -41.0 | · | · | -14.1
CC(=NCCCn1ccnc1)c1c(-c2ccccc2)[nH]n(-c2nc3ccccc3s2)c1=O | 0.58 | -1.9 | -30.7 | -7.0 | -0.3 | 14.1
Cc1c(NC(=O)C(=O)/C=C(/O)c2ccccc2)c(=O)n(-c2ccccc2)n1C | 0.95 | 1.3 | -18.3 | 67.1* | · | ·
Cc1nc2ccc(NC(=O)N3CCN(c4ccccn4)CC3)cc2s1 | 0.24 | -0.6 | -40.7 | -18.2 | -1.1 | -3.7
CCc1ccc(OCC(=O)Nc2ccc(-c3nc4ccccc4o3)c(O)c2)cc1 | 0.7 | -1.0 | -44.6 | -5.9 | · | 2.9
Cc1ccccc1Nc1c([N+](=O)[O-])ccc2c1=NC1(CCCCC1)N=2 | -0.65 | -0.7 | -78.9 | -7.2 | 6.6 | ·
N/C(Cc1ccc([N+](=O)[O-])cc1)=N\OC(=O)CC1CCCCC1 | -1.5 | -3.2 | -17.6 | 6.0 | -3.5 | ·
CCOC(=O)c1c(C(=O)OCC)c(C)n(Cc2cc(OC)c(OC)c(OC)c2)c1C | -0.4 | -1.9 | -38.6 | 1.5 | -1.7 | ·
CCOC(=O)C(=NCCCN(C)C)NNc1ccc(Br)cc1 | -1.68 | -1.3 | 92.4* | -10.0 | -3.9 | ·
Cc1ccc(C(=O)Nc2nnc(C)s2)o1 | 0.1 | 9.0* | -29.6 | -14.2 | -1.1 | ·
COc1ccc(N/N=C(\C#N)C(N)=O)cc1 | -1.56 | 2.1 | 58.5* | 6.8 | -7.8 | ·
Cc1noc2ncnc(Sc3ccccc3Cl)c12 | -0.16 | -2.8 | 60.8* | -0.8 | 4.0 | -0.5
CS(=O)(=O)Oc1ccc(Br)cc1/C=C1/N=C(c2ccco2)OC1=O | -0.17 | -0.6 | -15.2 | 49.4* | 2.0 | ·
N/C(Cc1ccc(Cl)cc1)=N\OC(=O)C1CCCCC1 | -2.06 | -0.7 | 99.8* | -12.8 | -0.4 | ·
CC12CN3CC(C)(CN(C1)C3c1ccc(Br)cc1O)C2 (configuration not stated) | -0.52 | -1.5 | -43.8 | 32.6* | -0.5 | -12.6
CC(C)Cc1nc2oc3c(N4CCN(C)CC4)ncnc3c2c2c1CCCC2 | 1.1 | -0.6 | -0.7 | -11.0 | -0.5 | -3.5
CCCN(CCC)CCSc1nc(O)c(C(C)C)c(=O)[nH]1 | 0.48 | 0.3 | -49.6 | -11.1 | -0.5 | -1.6
Cc1cc(C(=O)CSc2nnnn2C)c(C)n1-c1cccc(F)c1 | -0.07 | 0.6 | 19.6 | -12.2 | 0.4 | -26.8
O=C(c1ccc(OCC2CCCO2)cc1)N1CCN(c2ccccc2)CC1 (configuration not stated) | 0.54 | 0.2 | -39.0 | -6.7 | -1.9 | 6.0
CCCOC(=O)c1ccc(Oc2cn[nH]c2-c2ccc(OC)cc2O)cc1 | -1.8 | -5.7 | 69.1* | -7.3 | -1.6 | -15.9
CC1=NOC(=O)/C1=C\c1ccc(-c2ccc(Cl)cc2Cl)o1 | -0.89 | -2.6 | 45.1* | 4.8 | · | ·
Cc1[nH]n(-c2ccccc2)c(=O)c1C(c1cccc([N+](=O)[O-])c1)c1c(C)[nH]n(-c2ccccc2)c1=O | -0.2 | -0.8 | -30.6 | 29.9* | -1.4 | ·
O=C(NCCc1ccc(Cl)cc1)c1nnc(Cc2ccc(Cl)cc2)o1 | -1.08 | 1.3 | -30.9 | 3.6 | · | 0.3
Cc1cc(C)nc(N/N=C/c2cccc3ccccc23)n1 | 0.82 | 5.7* | -40.1 | -6.2 | · | ·
CCN1C(=O)/C(=C/N(C(C)=O)c2ccccc2)N(c2ccccc2)C1=S | -1.52 | -1.6 | -17.1 | 35.2* | 0.3 | -9.3
COc1ccccc1-c1cc(C(=O)NC(C)c2ccccc2)no1 (configuration not stated) | -2.03 | 5.1* | -23.9 | -8.7 | -1.2 | -4.3
CCOC(=O)C1=C(N)OC2=C(C(=O)CCC2)C1c1ccc(C)s1 (configuration not stated) | -0.6 | -2.2 | -26.2 | 7.4 | 3.2 | 18.8

Screening data (PubChem BioAssay)
